One molecule from ChEMBL document CHEMBL5030534, “Discovery of Novel Anti-Breast-Cancer Inhibitors by Synergistically Antagonizing Microtubule Polymerization and Aryl Hydrocarbon Receptor Expression” (J Med Chem, 2021) can be followed below.

Calls of active or inactive are those of the source. The rule behind the calls is not given here.

The test system of series [1] is MCF7. Put plainly: Cell cycle arrest in human MCF7 cells assessed as accumulation of cells at G2/M phase at 0.5 to 2 nM measured after 24 hrs by propidium iodide staining based flow cytometric analysis relative to control. Conditions: dose 0.5-2 nM. The series is classed as functional. In a few lines:
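MCF-7 seeded 4 × 10⁵ per well for 24 h, treated with DMSO or 0.5, 1, 2 nM. Fixed in 75% ethanol at −20 °C for 12 h, stained with PI by cell-cycle kit, analysed by flow cytometry. Three runs.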
(In general: A flow cytometer gives signals particle by particle.)

For series [2], the system named is MCF7. Put plainly: Induction of apoptosis in human MCF7 cells assessed as increase in PARP protein expression at 1 to 4 nM. The series is classed as functional, cell-based. Conditions: dose 1-4 nM. The method in brief: (§1)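 MCF-7 seeded 4 × 10⁵ per well for 24 h, then DMSO or compound at 1, 2, 4 nM for 24 h. Lysates protein-normalized to 3 mg/mL by BCA, resolved on 4–20% SDS-PAGE and immunoblotted. Bands quantified relative to β-actin (cell-cycle proteins) or GAPDH (apoptosis proteins); n = 3.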

The test system of series [3] is MCF7. Put plainly: Induction of apoptosis in human MCF7 cells assessed as viable cells at 1 nM measured after 24 hrs by Annexin V-FITC and PI staining based flow cytometry assay (reference value: 96.8%). The series is classed as functional. Conditions: read-out: Activity.
The subject of series [4] is MCF7. Put plainly: Induction of apoptosis in human MCF7 cells assessed as early apoptotic cells at 0.5 nM measured after 24 hrs by Annexin V-FITC and PI staining based flow cytometry assay (reference value: 0.90%). Format: functional.
The subject of series [5] is MCF7. The series can be described thus: Cell cycle arrest in human MCF7 cells assessed as increase in Cyclin B1 protein expression. Conditions: dose 1-4 nM.
The subject of series [6] is MCF7. The series can be described thus: Induction of apoptosis in human MCF7 cells assessed as viable cells at 2 nM measured after 24 hrs by Annexin V-FITC and PI staining based flow cytometry assay (reference value: 96.8%). Conditions: read-out: Activity. Format: functional.
Series [7] in a line: Toxicity in BALB/c nude mouse xenografted with human MCF7 cells assessed as effect on heart at 0.5 to 1 mg/kg, iv administered every 2 days for 21 days by H and E staining based assay. Format: organism-based. Conditions: in vivo, 504 h, dose 0.5-1 mg/kg, time 21 day. The method in brief: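 Nude mice given 6 × 10⁶ MCF-7 cells subcutaneously on right flank; after 7 days randomized, eight per group. iv dosing every 2 days at 0.5 or 1 mg/kg; vehicle 10% DMSO/5% Tween 80/85% saline; paclitaxel 10 mg/kg and CA-4 20 mg/kg references. Body weight every 2 days; killed after 21 days; organs fixed, paraffin-sectioned, H&E stained.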
Background: A xenograft is tissue or cells of one species grown in another, often human tumour cells in immunodeficient mice.

The subject of series [8] is MCF7. Put plainly: Induction of apoptosis in human MCF7 cells assessed as late apoptotic cells at 0.5 nM measured after 24 hrs by Annexin V-FITC and PI staining based flow cytometry assay (reference value: 2.06%). Format: functional.
Series [9] relates to MCF7. Put plainly: Antiproliferative activity against human MCF7 cells assessed as reduction in cell viability incubated for 48 hrs by MTT assay. Format: functional, cell-based. Conditions: MCF7, 48 h. The method in brief:
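Cells seeded at 5 × 10³ per well, incubated overnight, then exposed to a range of compound concentrations for 48 h. MTT added for 4 h, medium replaced with DMSO, absorbance read at 570 nm. MCF-7, L-O2 grown in DMEM; MCF-10A, MCF-7/ADR in RPMI 1640. Three independent runs.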
Background: Tetrazolium dyes change colour on reduction, which living cells bring about.

A further series concerns the target Tubulin (Homo sapiens) (UniProt P68371+Q9H4B7+P0DPH7+P68366+Q13509+Q71U36+P04350+Q3ZCM7+P07437+P68363+Q9BQE3+Q6PEY2+Q13885+Q9BVA1+Q9BUF5). Put plainly: Induction of microtubule depolymerization in human MCF7 cells at 10 uM measured every 5 mins for 60 mins by spectrophotometric method. The series is classed as cell-based. In a few lines:
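Purified tubulin at 2 mg/mL in PEM buffer preincubated on ice with compound or DMSO. PEG added to a final 3 mg/mL, then polymerization followed at 37 °C by absorbance at 350 nm every 5 min for 60 min.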

For series [10], the system named is MCF7. The series can be described thus: Induction of apoptosis in human MCF7 cells assessed as early apoptotic cells at 1 nM measured after 24 hrs by Annexin V-FITC and PI staining based flow cytometry assay (reference value: 0.90%). Format: functional.
The subject of series [11] is MCF7. Put plainly: Induction of ROS generation in human MCF7 cells measured after 24 hrs by DCFH-DA staining based flow cytometric analysis. The series is classed as functional, cell-based. Conditions: dose 0.5-2 nM. The method in brief:
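MCF-7 seeded 4 × 10⁵ per well for 24 h, then DMSO or 0.5, 1, 2 nM for 24 h. Loaded with DCFH-DA for 30 min in the dark, resuspended in serum-free medium, DCF fluorescence measured by flow cytometry. For scavenger condition, 2.5 mM N-acetyl-L-cysteine pretreatment, then 2 nM for 24 h. Three runs.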

The subject of series [12] is MCF7. The series can be described thus: Induction of apoptosis in human MCF7 cells assessed as viable cells at 0.5 nM measured after 24 hrs by Annexin V-FITC and PI staining based flow cytometry assay (reference value: 96.8%). Format: functional. Conditions: read-out: Activity.
For series [13], the system named is MCF7. The series can be described thus: Induction of apoptosis in human MCF7 cells assessed as increase in Bad protein expression at 1 to 4 nM. The series is classed as functional, cell-based. Conditions: dose 1-4 nM. The method in brief:
as §1

For series [14], the system named is MCF7. Put plainly: Antitumor activity against human MCF7 cells xenografted in BALB/c nude mouse assessed as decrease in tumor weight at 1 mg/kg, iv administered every 2 days for 21 days and measured every 2 days. Format: functional. On the set-up: scale not given: the % may be the effect or the level left. Conditions: time 21 day. The method in brief:
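MCF-7 cells (6 × 10⁶) injected subcutaneously into right flank of BALB/c nude mice; after 7 days animals randomized, eight per group. Dosing iv every 2 days for 21 days, vehicle 10% DMSO/5% Tween 80/85% saline. Tumor size and body weight recorded every 2 days; tumors excised and weighed at sacrifice.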

For series [15], the system named is MCF7. Put plainly: Induction of mitochondrial membrane potential loss in human MCF7 cells at 2 nM measured after 24 hrs by JC-1 staining based flow cytometry analysis (reference value: 3.01%). Format: functional.
Series [16] deals with MCF7. Put plainly: Induction of apoptosis in human MCF7 cells assessed as early apoptotic cells at 2 nM measured after 24 hrs by Annexin V-FITC and PI staining based flow cytometry assay (reference value: 1%). Format: functional.

For the molecule `Cc1nc(N(C)c2ccc3c(c2)cc(C)n3C)c2ccccc2n1`, the Activity in the series on MCF7 [1] is 46.87%; in the series with MCF7 [4], 1.28%; in the series on MCF7 [5], “Dose-Dependent Effect”; in [7] it was “Non-Toxic”; in the series on MCF7 [8], 2.17%; with MCF7 [10], 6.63%. The Activity entry with MCF7 [11] is “Dose-Dependent Effect”; with MCF7 [14] it was 81.1%; in the series on MCF7 [15], 24.7%; with MCF7 [16] it was 6.9%. In addition, the outcome in the series with MCF7 [2], at Tubulin (Homo sapiens) and with MCF7 [13] was Active. In addition, the viability at 0.001 µM with MCF7 [3] came to 61.5%. Besides, in the series with MCF7 [6], the viability at 0.002 µM stood at 38.3%. The IC50 – broadly, the midpoint of a concentration-inhibition curve – in the series with MCF7 [9] stood at 0.9 nM. Also, the viability at 0.0005 µM in the series with MCF7 [12] is 95%.
